Measured values published in ChEMBL document CHEMBL4513216, “Probing the Open Global Health Chemical Diversity Library for Multistage-Active Starting Points for Next-Generation Antimalarials” (ACS Infect Dis, 2020).

Experiment: Toxicity liver stage against HepG2, at 10uM
Type: cell-based
Parameters: test concentration 10 uM, cell line HepG2-A16-CD81EGFP
Conditions: human, HepG2-A16-CD81EGFP cells; read-out: INHIBITION
Procedure, shortened: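 Uninfected HepG2-A16-CD81EGFP cells, 3 × 10^3 per well, 1536-well, plated on prespotted compound at 10 μM final, parasite-free screening media added to match infected plates; puromycin 10 μM positive, DMSO 0.5% negative; run in parallel with 48 h PbLuc assay at 37 °C, 5% CO2; viability by CellTiter-Glo luminescence, normalized to controls.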

Row | Compound | cytotoxicity at 10 µM
1 | Cc1noc([C@@H]2C[C@H](NC(=O)NC(C)C)CN2C)n1 | -10.1%
2 | COc1ccccc1CN1C[C@@H](F)[C@@H](OCc2nc3ncccc3[nH]2)C1 | 6.96%
3 | CC(C)CC1CC(=O)Nc2c1cnn2Cc1ccco1 (configuration not stated) | -2.75%
4 | CC(C)n1cc(C(=O)NC2CN3CCC2CC3)c2ccccc21 (configuration not stated) | -59.7%
5 | O=C(Nc1cccnc1)C1CCCN(c2cc(-n3cccn3)ncn2)C1 (configuration not stated) | -5.36%
6 | c1csc(CN2CCC3(CC2)COCCN3CC2CC2)n1 | 5.53%
7 | O=C(NC1CC1)C1CCN(c2nc3nc[nH]c(=O)c3s2)CC1 | -6.5%
8 | COc1ccc(OC)c(CN2CCCCCC2c2cccs2)c1 (configuration not stated) | -5%
9 | Cc1cccc(NC(=O)Cn2ncc(SCC(N)=O)c(Cl)c2=O)c1C | -15.7%
10 | CC(C)CN1CCC2(CCN(Cc3ccoc3)CC2)C1=O | 7.85%
11 | Cc1c(-c2cc(C(F)(F)F)nc(N3CCC(N)CC3)n2)cnn1C | 6.14%
12 | CCn1nc(C)c2nc(C(C)C)nc(NCCCn3cccn3)c21 | 8.71%
13 | CCOc1cc(C(=O)N2CCCC2)cc2occc12 | 8.52%
14 | Cc1cc(=O)n(CC(=O)NCC2CCCO2)c(-c2ccc(F)cc2)n1 (configuration not stated) | -10.8%
15 | O=C(Cc1ccccc1)NCc1ccc(-c2ccccc2C(=O)O)cn1 | -11.5%
16 | Cc1ccnc(C2CCN(C(=O)c3cnn(C)c3)CC2)n1 | -4.15%
17 | Cc1cnc2[nH]c(C(F)(F)F)c(CN3CCCC(CO)C3)c2c1 (configuration not stated) | 8.48%
18 | CCC(=O)N1CCCC1c1nc(N(C)C)ncc1-c1ccc(Cl)cc1 (configuration not stated) | 5.82%
19 | Cc1cc(O)nc(C2CN(CCO)CCO2)n1 (configuration not stated) | -27.8%
20 | COc1cccc(CC(=O)N2CCCC2c2nc(C)c(C)c(O)n2)c1 (configuration not stated) | -36.9%
21 | Cc1cc(-c2cnc(N3CCNC(=O)C3)nc2-c2ccncc2)on1 | -25%
22 | Cc1cccc(CC(=O)N2CCCC(c3n[nH]c4nccnc34)C2)c1 (configuration not stated) | -8.52%
23 | CN1CCCC(CCCc2cccnc2)(C(N)=O)C1 (configuration not stated) | -7.86%

Row | Compound | cytotoxicity at 10 µM
24 | Cc1nc(Nc2ccccn2)cc(C2CCCN2Cc2ncc[nH]2)n1 (configuration not stated) | -3.11%
25 | CC(C)c1nccn1-c1cccc(C2CCCN(S(=O)(=O)N(C)C)C2)n1 (configuration not stated) | -3.11%
26 | O=C(c1cnccn1)N1CCCC(c2cccc(-n3ccnc3)n2)C1 (configuration not stated) | -9.08%
27 | O=C(C1CCCCC1)N1CCC2(COc3ncccc3S(=O)(=O)N2)C1 (configuration not stated) | 11.3%
28 | CC(=O)Nc1nccn1Cc1ccccc1Cl | -8.1%
29 | O=C(NCc1nnc2n1CCC2)c1cn(-c2ccccc2Br)nn1 | 3.37%
30 | COC(C)c1cccc(NCc2cccs2)c1 (configuration not stated) | -8.94%
31 | CS(=O)(=O)N1CCCC(c2nc(-c3ccccc3)c[nH]2)C1 (configuration not stated) | 2.44%
32 | Cc1nn(C)c(C)c1C1CCCN1Cc1nnc(C2CC2)n1C (configuration not stated) | 1.76%
33 | COc1cc(NC(=O)NCc2nccn2C)ccc1Br | -9.11%
34 | O=C(c1ccc(-n2cccn2)nc1)N1CCC(c2ccc(O)cc2)CC1 | 11.7%
35 | O=C(Cc1cccnc1)N1CCCC(c2cc(C(F)(F)F)[nH]n2)C1 (configuration not stated) | -42.6%
36 | NC(=O)C(Cc1ccccc1)NS(=O)(=O)Cc1ccccc1F (configuration not stated) | -13%
37 | COc1cc(C#N)ccc1OCC(=O)NS(=O)(=O)c1ccccc1 | 0.165%
38 | CCN1CC(COC(=O)c2cc(C)nn2CC)CC1=O (configuration not stated) | -3.37%
39 | COc1cc(C)c(S(=O)(=O)CC(=O)N(C)C2CC2)cc1OC | -3.81%
40 | Fc1cc(CNCCn2cccn2)ccc1-n1cncn1 | -11.1%
41 | Cc1nccn1-c1ccc(C(C)NCc2cc[nH]n2)cc1 (configuration not stated) | 5.33%
42 | COc1cc(OC)cc(N2CCC(NC(=O)c3ccc[nH]3)CC2)c1 | -4.83%
43 | Cn1ccc(C(=O)N2CCOC(c3ccccc3)C2)cc1=O (configuration not stated) | -0.944%
44 | COC(=O)CN(CC1CCOC1)C1CC1 (configuration not stated) | -24.3%
45 | CCCn1cc(NC(=O)c2ccncc2)ccc1=O | -8.44%
46 | CCC1CCCCN1CCNC(=O)N1CCN(Cc2ccon2)CC1 (configuration not stated) | -2.01%

Row | Compound | cytotoxicity at 10 µM
47 | O=C(C1CCCc2[nH]ncc21)N1CCCC2(C1)OCCO2 (configuration not stated) | -1.26%
48 | CCCS(=O)(=O)NCc1cccnc1OCc1ccccc1 | 13%
49 | CCC(=O)N1CCCC1c1ccsc1 (configuration not stated) | -6.05%
50 | N#Cc1cccc(C(=O)NS(=O)(=O)c2ccc(C#N)c(Cl)c2)c1 | -3.54%
51 | Cc1cc(N2CCc3cncnc3C2)n2nc(C(F)(F)F)nc2n1 | 6.25%
52 | CN1CCN(c2ccccc2NC(=O)c2ccco2)CC1 | -5.92%
53 | CCN(C)C(=O)CCN(C)Cc1cnc(C)s1 | 4.04%
54 | CN(C(=O)c1ccc(S(=O)(=O)NC(C)(C)C)cc1)C1(C#N)CCC1 | 3.07%
55 | c1ccc(C(NCc2nnc(-c3ccco3)o2)C2CCC2)cc1 (configuration not stated) | -48.7%
56 | O=C1C(N2CCOCC2)CCCN1Cc1cccc(C(F)(F)F)c1 (configuration not stated) | 0.174%
57 | Cc1noc(-c2cccnc2N(C)Cc2cc(C)on2)n1 | -5.1%
58 | CC1CCCCN1CCNC(=O)NCc1ccc(C#N)cc1F (configuration not stated) | 0.616%
59 | N#CCSCCCN1CCN(C(=O)C2CCCC2)CC1 | 5.34%
60 | C[C@@H]1CN(C(=O)c2cccc(F)c2)C[C@]12CCN(c1ccsc1)C2=O | -80%
61 | O=C(c1ccncn1)N1CCC[C@]2(C[C@H](OCC3CC3)CO2)C1 | -81.9%
62 | Cc1cc(CN2CC[C@H]3C[C@@H](C)O[C@@H]3C2)no1 | -75.5%
63 | c1cncc(OC2CCN(CCn3cc4ccccc4n3)CC2)c1 | 1.48%
64 | Cc1ncsc1CCN(C)C1CCN(c2ncnc3[nH]cnc23)CC1 | -39%
65 | CCc1ccc2nc(NCC(O)CO)cc(C)c2c1 (configuration not stated) | -15.4%
66 | CN(Cc1ccoc1)C(=O)Cn1ncc(N(C)C)cc1=O | 7.68%
67 | CN1CCN(c2cc(Sc3cccs3)nc(N)n2)CC1CCO (configuration not stated) | 1.31%
68 | COc1cc(-c2cccc3c2OC(CN)C3)ccc1O (configuration not stated) | -51.9%
69 | Clc1cccc2c1CCN(Cc1nc(CC3CC3)no1)C2 | 0.873%

Row | Compound | cytotoxicity at 10 µM
70 | CN(CCc1cnn(C)c1)C(=O)CN1C(=O)OC[C@@H]1c1ccccc1 | -41.7%
71 | CCC(CO)N(Cc1ccsc1)CC1CC1 (configuration not stated) | 11.5%
72 | CN(Cc1cc2n(n1)CCN(C(=O)[C@H]1CCCO1)C2)Cc1nccs1 | 7.92%
73 | Cc1ccc(CN2CCN(C3CSCCSC3)CC2CCO)o1 (configuration not stated) | -8.51%
74 | CCN(Cc1cccc2c1OCO2)CC1CCCO1 (configuration not stated) | 3.18%
75 | COc1cc2nc(NCCNS(C)(=O)=O)cc(C)c2cc1OC | -1.08%
76 | CN1CC2(CCN(C(=O)c3ccc(=O)n(C)c3)CC2)CC1=O | -4.46%
77 | CCCc1nc(CNc2nc(C)nc3oc(C)nc23)cs1 | -39.6%
78 | COCCN1CCC(CN(CC2CCCO2)C(=O)CNC(C)=O)CC1 (configuration not stated) | 1.48%
79 | CC(C)N1CC2(CCCN(Cc3noc(C4CCCC4)n3)C2)CCC1=O (configuration not stated) | 0.00194%
80 | O=C(NCc1ccc2c(c1)CCCO2)c1ccc(C2CCNC2)cc1 (configuration not stated) | -11.5%
81 | Cc1n[nH]c(C)c1CCc1nc(C2CC2)n[nH]1 | -12%
82 | Cc1cc(C(=O)N[C@H]2CN(CCC(N)=O)C[C@@H]2C2CC2)sc1C | 8.28%
83 | CC(C)c1cccc(N2CCCC3(CCC(=O)N(C4CC4)C3)C2)n1 (configuration not stated) | -5.01%
84 | COc1ccc(C(CNC(=O)c2c(C)noc2C)N(C)C)cc1 (configuration not stated) | -13.1%
85 | Nc1cc2c(nn1)CCN(C(=O)CC1CCCCC1)C2 | -2.78%
86 | CS(=O)(=O)NCCN1CCCC1c1ccc(Cl)cc1 (configuration not stated) | 3.6%
87 | Cc1ccc(C(=O)N(C2CC2)C2CC(=O)NC2=O)cc1F (configuration not stated) | -7.33%
88 | Cc1ccccc1C1(CNC(=O)CCN2C(=O)CCC2=O)CC1 | -11.8%
89 | c1cnnc(NCC2CN(Cc3ccon3)CCO2)c1 (configuration not stated) | -32.2%
90 | c1ccc(-n2cc(CN3CCCC3Cn3cncn3)nn2)cc1 (configuration not stated) | -0.0716%
91 | CNS(=O)(=O)c1cccc(CNc2ncccn2)c1 | -9.7%
92 | O=C(NCCNc1ncccn1)C1CC(=O)N(Cc2ccccn2)C1 (configuration not stated) | -10.4%

Row | Compound | cytotoxicity at 10 µM
93 | Cn1ncc2c1CCCC2NCc1cccc(OC2CCCC2)c1 (configuration not stated) | -19.3%
94 | O=C(CCOc1ccccc1)N1CCC(Nc2cccnn2)CC1 | -9.29%
95 | CC(C)NC(=O)C(c1ccccc1)N1CCn2c(nnc2C2CC2)C1 (configuration not stated) | -3.3%
96 | Fc1ccc(OCc2noc(CN3CCc4cncnc4C3)n2)cc1 | 2%
97 | CCc1noc(C(C)N2CCC(N3CCCC3)CC2)n1 (configuration not stated) | -7.77%
98 | CN(C(=O)c1cc(Cl)c[nH]1)C1CCN(c2ccccn2)CC1 | -1.49%
99 | CC1CN(CC(=O)NC2CCCC2)CCN1c1ccc2nncn2n1 (configuration not stated) | -1.58%
100 | CCc1nc(CN2CCN(C(=O)Cc3c(C)noc3C)CC2)cs1 | -0.549%
101 | O=C(N1CCCC1)C1(Cc2ccc(-c3cccs3)cc2)CCNC1 (configuration not stated) | -1.75%
102 | c1cncc(CN2CCO[C@@H]3CN(Cc4ccoc4)CC[C@@H]3C2)c1 | -70.9%
103 | O=C(NC1CC1)[C@H]1CC[C@@H]2[C@@H](CCN2c2ncc(F)cn2)O1 | -1.65%
104 | CC(C)Oc1ncnc2c1CCN(Cc1ccco1)CC2 | 8.49%
105 | O=C(C1CCC1)N1C[C@@H]2CN(Cc3ccncc3)C(=O)[C@@H]2C1 | -113%
106 | CN(CCc1ccccn1)C(=O)c1cccs1 | 3.45%
107 | O=C(c1ccccc1)N1CCCn2c(CN3CCCCC3)nnc2C1 | -65.5%
108 | CNC(=O)c1cc2c(nc1N(C)C)CCN(c1ncc(F)cn1)CC2 | -131%
109 | Cc1ccc(C(=O)N2C[C@H](N3CCOCC3)[C@@H]3OCCC[C@@H]32)cn1 | -108%
110 | O=C([C@@H]1COC[C@H]2CN(C3CCCC3)C[C@H]21)N1CCC(F)CC1 | -103%
111 | CN1CCN(C=C2N=C(c3cc(-c4ccc(F)cc4)n[nH]3)ON2)CC1 | -2.08%
112 | CCn1[nH]c(C)c2c(C(F)(F)C(F)(F)F)cc(=O)nc1-2 | -9.29%
